# Rin1 Abl inh: blocks binding of human Rin1 to Abl; P00519+Q13671; TR-FRET Rin1/Abl binding, biochemical; inhibition, % at 7.35 µM; 360,000 tested, 0.4% active; AID 588664; in the data active = inhibition above about 5%, passing the limit was not always enough
# LEDGF integ inh: blocks HIV-1 LEDGF/p75-dependent DNA integration; TR-FRET IN-LEDGF/p75 DNA integration, Eu/Cy5; inhibition, % at 3.7 µM; 370,000 tested, 0.64% active; AID 743269;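 active = inhibition above the screen-wide mean plus 3 SD, cut at about 13% in these data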;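 note: signal is the Cy5 over europium emission ratio at 671 and 618 nm; 0% = plate median of compound wells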
# UHRF1 binding: blocks human UHRF1 binding to methylated DNA. Q96T88. UHRF1 binding to methylated oligo, TR-FRET. inhibition, % at 4.4 µM. 370,000 tested, 0.75% active. AID 687016; in the data active = inhibition above about 21%;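 note: UHRF1 SRA domain binding a hemimethylated CpG hairpin DNA probe; 0% = median of test compound wells and 100% = reference inhibitor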
# MBD2 DNA inh: blocks human MBD2 binding to methylated DNA. 370,000 tested, 0.31% active. TR-FRET, MBD2 binding to methylated oligonucleotide. AID 686964. inhibition, % at 4.4 µM; in the data active = inhibition above about 13%
# TDP2 absorb: TDP2 (human) inhibition, absorbance primary screen | O95551 | recombinant TDP2, T5PNP hydrolysis, p-nitrophenol absorbance 415 nm | inhibition, % at 12.8 µM | 370,000 tested, 0.34% active | AID 720702;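 active = inhibition above the mean of all tested compounds plus 3 SD, set per campaign, cut at about 25% in these data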;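 note: 0% = DMSO with enzyme and 100% = buffer with substrate but no TDP2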
# Target sequence (O95551 whole entry, looked up): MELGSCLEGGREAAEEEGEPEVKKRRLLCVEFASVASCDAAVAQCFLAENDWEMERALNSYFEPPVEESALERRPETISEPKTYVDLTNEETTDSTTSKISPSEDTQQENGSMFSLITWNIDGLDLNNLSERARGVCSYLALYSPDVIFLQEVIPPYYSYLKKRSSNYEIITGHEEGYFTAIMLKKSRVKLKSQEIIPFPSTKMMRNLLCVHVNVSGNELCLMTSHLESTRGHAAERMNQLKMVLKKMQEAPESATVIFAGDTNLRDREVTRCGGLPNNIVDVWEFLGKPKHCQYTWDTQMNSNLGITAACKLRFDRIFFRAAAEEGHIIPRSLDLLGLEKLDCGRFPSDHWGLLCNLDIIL
#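 Assay system: recombinant human TDP2 / Reagent: T5PNP substrate at 5 mM, a TopII-DNA adduct mimic / Measured by: epi absorbance from released p-nitrophenol / Evaluation: % inhibition relative to enzyme-containing and enzyme-free wells / Control set: enzyme-free and DMSO wells / Replicates: each compound tested once, singlicate / Schedule: enzyme reaction with compound for 2 h at 37 °C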
# TDP2 inh conf: confirmation of human TDP2 inhibitors; shares compounds with TDP2 absorb; 1,100 tested, 22% active; AID 743263; inhibition, % at 12.8 µM; recombinant human TDP2, absorbance read-out; in the data active = inhibition above about 25%;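 note: 0% = vehicle with enzyme and 100% = no enzyme buffer only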
# Numbers without * were called inactive; . = no result given. Most compounds without a hit are left out; they make up all but 1.9% or so of the library.
SMILES,Rin1 Abl inh,LEDGF integ inh,UHRF1 binding,MBD2 DNA inh,TDP2 absorb,TDP2 inh conf
CCOC(=O)c1cnc(SC)nc1N1CCCC1,4,-2,1,-4,29*,-6
COc1ccc(C=O)cc1-c1cc(C(C)=O)c2n(c1=O)CCC2,.,0,1,3,4,.
COc1ccc(OCC(=O)NS(=O)(=O)c2ccccc2)cc1,6,0,-2,-6,29*,6
Cc1ccc(S(=O)(=O)c2c[nH]c3cc4c(cc3c2=O)OCO4)cc1,.,-2,16,11,26*,-8
COCC(C)n1c(C)cc(C(=O)COC(=O)CCc2nc3ccccc3c(=O)[nH]2)c1C (configuration not stated),-2,0,26*,1,31*,11
Cc1cc(C)nc(N(C#N)Cc2ccc([N+](=O)[O-])cc2)n1,-1,3,7,1,-2,.
COc1ccc(CCNC(=O)Cn2c(=O)n(CCCC(=O)NCc3ccco3)c(=O)c3sccc32)cc1OC,-3,3,0,2,27*,3
CC(=O)NC(C)C(=O)N1CCCC1C(=O)N1CCCC1C(=O)NC(C)C(=O)NC1C(=O)NC(CC(C)C)C(=O)NC2CCCCNC(=O)CCC(C(=O)NC(Cc3ccc(O)cc3)C(=O)O)NC(=O)C3CCC(=O)OCC(NC(=O)C4CCCN4C(=O)C(Cc4c[nH]c5ccccc45)NC2=O)C(=O)NC(CC(=O)OC1C)C(=O)NC(Cc1c[nH]c2ccccc12)C(=O)N3 (configuration not stated),.,0,-10,10,-5,.
Cc1ccc(CN2CCC(N3CC(C)OC(C)C3)CC2)cc1 (configuration not stated),0,0,0,-5,25*,4
CCSc1nnc(NC(=O)CSc2nc3c(c(=O)n2CC)SC(C)C3)s1 (configuration not stated),-1,-3,1,-3,0,.
CCOc1cc(/C=C\c2nc(O)c([N+](=O)[O-])c(=O)[nH]2)ccc1OC(C)C,3,-5,4,-2,25*,2
Cc1ccc(NC2=C(NCCO)C(=O)c3ccccc3C2=O)cc1,-2,9,4,-10,44*,39*
O=C(CSc1ccc(Cl)cc1)NC1=NN(c2ccccc2)C(=O)C1,-1,4,1,3,25*,-1
Cc1ccc(-n2c(SCC(=O)Nc3ccccc3-c3ccccc3)nnc2-c2ccccn2)cc1,.,-2,0,2,-3,.
Nc1ccc2nn(-c3ccc(F)cc3)nc2c1,-1,-7,-4,-2,34*,12
CCOC(=O)[C@]12CCCC=C1N(CCCOC)C(=O)[C@@H]2CC(=O)NCc1ccccc1,.,1,1,-1,-2,.
C#CCOCCOCCOCCNc1nc(N2CCN(C(=O)CCCCCCCCCCNC(=O)[C@@H](CCSC)n3cc(CCO)nn3)CC2)nc(N2CCN(C(=O)CCCCCCCCCCNC(=O)[C@H](CCSC)n3cc(CCO)nn3)CC2)n1,4,-1,16,11,-7,.
COC(=O)[C@]12C[C@H](CC(=O)NCCCN3CCCC3=O)C(=O)N(Cc3ccco3)C1=C[C@H](C1CCCC1)O[C@@H]2C,.,-1,0,0,-3,.
O=S1(=O)c2ccc(N3CCC[C@H]3CO)cc2O[C@H]2CCN1C2,.,-2,-3,0,0,.
O=C(Nc1ccccc1C(=O)O)c1cccc(C(=O)Nc2ccccc2C(=O)O)c1,1,0,1,-5,8,.
COc1cc(/C=N/n2nnnc2N)ccc1OCc1c(C)no[n+]1[O-],-1,1,1,0,0,.
NS(=O)(=O)c1ccc(CCNCC(=O)NCc2ccccc2Cl)cc1,4,2,-3,-2,27*,1
COc1ccc(-c2ccc(C(c3c(C)[nH][nH]c3=O)c3c(C)[nH][nH]c3=O)o2)c([N+](=O)[O-])c1,3,5,-3,-5,67*,6
COC(=O)C[C@@H]1CC[C@H](NC(=O)Cc2ccccn2)[C@@H](CO)O1,.,0,-1,4,28*,-1
CCn1cc(C(=O)Nc2ncccc2O)c(=O)c2cc(F)c(N3CCN(C(=O)c4ccco4)CC3)cc21,-7,2,-5,-2,28*,-2
SMILES,Rin1 Abl inh,LEDGF integ inh,UHRF1 binding,MBD2 DNA inh,TDP2 absorb,TDP2 inh conf
Cc1cccc(Cn2cc(COC(=O)N3CCCC3)nn2)c1,.,-2,2,2,0,.
CCN(CC(=O)c1c(N)n(C)c(=O)n(C)c1=O)c1cccc2ccccc12,5,13,-6,-12,38*,6
O=C(C1CCCN1S(=O)(=O)c1ccccc1[N+](=O)[O-])N1CCN(c2ccccc2)CC1 (configuration not stated),.,-1,3,5,-12,.
Cc1nn(-c2ccccc2)c(Cl)c1C1C(C#N)=C(N)Oc2c1c(C)nn2-c1ccccc1 (configuration not stated),1,2,9,-2,27*,9
O=C1/C(=C/c2ccc(O)cc2)CCc2ccc([N+](=O)[O-])cc21,-1,-1,3,-3,8,.
CCOC(=O)N1CCN(C(=O)C[C@@H]2C(=O)N(Cc3ccc(OC)cc3)C3=CCN(C(=O)OC(C)(C)C)C[C@]32C(=O)OCC)CC1,.,-2,1,-1,-1,.
CN(CC(=O)Nc1ccccc1Br)C(=O)c1cccc(S(=O)(=O)NCc2ccccc2)c1,-2,-5,2,2,2,.
O=C(O)c1ccc(NC2=C(n3nnc4ccccc43)C(=O)c3ccccc3C2=O)cc1,-10,13,2,-20,34*,41*
CCCCCNC(=O)C(C1CC1)n1c(=O)c(-c2ccco2)nc2ccccc21 (configuration not stated),.,2,-3,-8,54*,-6
O=C(CCc1ccccc1)N[C@H]1[C@@H](OC(=O)c2cnccn2)CCC[C@@]12C(=O)N(Cc1ccccc1)c1ccccc12,.,5,0,-8,-3,.
O=C(O)CN1C(=O)/C(=C\c2ccc(OC(=O)c3ccco3)cc2)SC1=S,0,0,-2,-1,-1,.
CC(=O)c1ccc2c(c1)C1C=CCC1C(c1ccc(S(=O)(=O)N3CCOCC3)cc1)N2 (configuration not stated),-2,-1,-3,-4,6,.
O=C(O)c1ccccc1-c1c2cc(I)c(=O)c(I)c-2oc2c(I)c(O)c(I)cc12,9,-12,0,-4,28*,40*
CCCCNC(=O)C1(C(=O)c2ccc(OC)cc2)CC(c2ccccn2)=NO1 (configuration not stated),.,0,1,-6,4,.
Cn1c(SCC(=O)Nc2nc3c(s2)CCCC3)nnc1-c1ccccc1,2,-5,-3,-5,-5,.
COc1ccc(NS(=O)(=O)c2cc(NC(=O)c3ccc(=O)[nH]c3)ccc2N2CCOCC2)cc1,4,4,0,2,-11,.
CC(C)NC(=O)C(=O)Nc1cc2c3c(c1)C(C)C(=O)N3CCC2 (configuration not stated),0,1,0,-3,34*,-4
COC(=O)[C@]1(C)N[C@H](CN(C)C(=O)Nc2ccc(OC)cc2)[C@@H]2C(=O)N(C)C(=O)[C@@H]21,2,-2,0,0,48*,6
CCOC(=O)c1cccc(NC(=O)CCNS(=O)(=O)c2ccc3c(c2)CCN3C(=O)CC)c1,4,-1,-2,4,5,.
Cc1ccc(NC(=O)Cc2cccc(OC(F)(F)F)c2)c(S(=O)(=O)N2CCOCC2)c1,.,-1,0,-1,-1,.
